According to ChEMBL document CHEMBL4406847, “Tryptoline-based benzothiazoles re-sensitize MRSA to β-lactam antibiotics” (Bioorg Med Chem, 2019):

Experiments:
Staphylococcus aureus [1] = experiment: Potentiation of cefuroxime induced antibacterial activity against methicillin resistant Staphylococcus aureus NR-46411 assessed as minimum resensitizing concentration after 18 hrs by broth microdilution method; type: functional; conditions: NR-46411, 18 h, read-out: MEC
In short: (§1)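 Compound titrated with cefuroxime, using the same method as the cefazolin MRC; MRC is the lowest compound concentration preventing overnight growth, in μg/mL.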

Staphylococcus aureus [2] = experiment: Potentiation of cefazolin induced antibacterial activity against Staphylococcus aureus ATCC BAA-1683 assessed as minimum resensitizing concentration after 18 hrs by broth microdilution method; type: functional; conditions: ATCC BAA-1683, 18 h, read-out: MEC
In short: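 MRSA BAA-1683 grown overnight with cefazolin held at its CLSI breakpoint, 8 μg/mL, plus varying analogue; MRC = analogue concentration giving no overnight growth; confirmed in triplicate.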

Staphylococcus aureus [3] = experiment: Antibacterial activity against methicillin resistant Staphylococcus aureus ATCC BAA-1764 after 18 hrs by broth microdilution method; type: functional; conditions: ATCC BAA-1764, 18 h
In short: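 Compound alone, MIC by standard CLSI broth microdilution; lowest concentration with no growth, reported in μg/mL; confirmed in triplicate.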

Staphylococcus aureus [4] = experiment: Potentiation of cefuroxime induced antibacterial activity against methicillin resistant Staphylococcus aureus ATCC BAA-1764 assessed as minimum resensitizing concentration after 18 hrs by broth microdilution method; type: functional; conditions: ATCC BAA-1764, 18 h, read-out: MEC; in short: as §1
Staphylococcus aureus [5] = experiment: Potentiation of cefazolin induced antibacterial activity against methicillin resistant Staphylococcus aureus ATCC BAA-1764 assessed as minimum resensitizing concentration after 18 hrs by broth microdilution method; type: functional; conditions: ATCC BAA-1764, 18 h, read-out: MEC
In short: (§2)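 Compound titrated in the presence of cefazolin at its CLSI breakpoint (8 μg/mL); MRC is the compound concentration at which no overnight growth occurs, in μg/mL; confirmed in triplicate.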

Staphylococcus aureus [6] = experiment: Potentiation of cefazolin induced antibacterial activity against methicillin resistant Staphylococcus aureus NRS100 assessed as minimum resensitizing concentration after 18 hrs by broth microdilution method; type: functional; conditions: NRS100, 18 h, read-out: MEC; in short: as §2
Staphylococcus aureus [7] = experiment: Potentiation of cefazolin induced antibacterial activity against methicillin resistant Staphylococcus aureus NR-46411 assessed as minimum resensitizing concentration after 18 hrs by broth microdilution method; type: functional; conditions: NR-46411, 18 h, read-out: MEC; in short: as §2
Staphylococcus aureus [8] = experiment: Potentiation of cefuroxime mediated antibacterial activity against methicillin resistant Staphylococcus aureus NRS100 assessed as minimum resensitizing concentration after 18 hrs by broth microdilution method; type: functional; conditions: NRS100, 18 h, read-out: MEC; in short: as §1
[9] = Cytotoxicity against human HeLa cells assessed as cell growth inhibition measured after 24 hrs by Celltiter Glo luminescent assay; type: cell-based; conditions: HeLa cells
Staphylococcus aureus [10] = experiment: Potentiation of cefazolin induced antibacterial activity against methicillin resistant Staphylococcus aureus ATCC BAA-44 assessed as minimum resensitizing concentration after 18 hrs by broth microdilution method; type: functional; conditions: ATCC BAA-44, 18 h, read-out: MEC; in short: as §2
Staphylococcus aureus [11] = experiment: Potentiation of cefazolin induced antibacterial activity against methicillin resistant Staphylococcus aureus NRS384 assessed as minimum resensitizing concentration after 18 hrs by broth microdilution method; type: functional; conditions: NRS384, 18 h, read-out: MEC; in short: as §2
Staphylococcus aureus [12] = experiment: Potentiation of cefuroxime induced antibacterial activity against methicillin resistant Staphylococcus aureus NRS384 assessed as minimum resensitizing concentration after 18 hrs by broth microdilution method; type: functional; conditions: NRS384, 18 h, read-out: MEC; in short: as §1
Staphylococcus aureus [13] = experiment: Potentiation of cefuroxime induced antibacterial activity against Staphylococcus aureus ATCC BAA-1683 assessed as minimum resensitizing concentration after 18 hrs by broth microdilution method; type: functional; conditions: ATCC BAA-1683, 18 h, read-out: MEC
In short: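 MRSA BAA-1683 grown overnight with cefuroxime plus varying analogue, method as for cefazolin MRC (antibiotic at CLSI breakpoint); MRC = analogue concentration giving no overnight growth; confirmed in triplicate.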

Nc1cc(Cl)c2nc(N3CCc4c([nH]c5ccc(Cl)cc45)C3)sc2c1
minimal effective concentration (Staphylococcus aureus [1]): < 0.25 µg/mL
minimal effective concentration (Staphylococcus aureus [2]): 1 µg/mL
MIC (Staphylococcus aureus [3]): > 32 µg/mL
minimal effective concentration (Staphylococcus aureus [4]): 32 µg/mL
minimal effective concentration (Staphylococcus aureus [5]): 0.5 µg/mL
minimal effective concentration (Staphylococcus aureus [6]): 4 µg/mL
minimal effective concentration (Staphylococcus aureus [7]): 0.5 µg/mL
minimal effective concentration (Staphylococcus aureus [8]): 4 µg/mL
GI50 at 24 h [9]: > 100 µg/mL
minimal effective concentration (Staphylococcus aureus [10]): 2 µg/mL
minimal effective concentration (Staphylococcus aureus [11]): 4 µg/mL
minimal effective concentration (Staphylococcus aureus [12]): 4 µg/mL
minimal effective concentration (Staphylococcus aureus [13]): 8 µg/mL
